Experimental data from different studies.
Compare with care: the assays were run in different laboratories.
Cell line: L02
Read-out: cell growth or viability

SMILES	test	conditions	IC50 [µM]
Cc1c(OCC(F)(F)F)ccnc1COc1ccc(NC(=O)Nc2ccc(Cl)c(C(F)(F)F)c2)cc1	MTT	72 h	> 100
COc1ccnc(-c2cc(OC)ccn2)c1	MTT	48 h	> 50
Cc1cc(Oc2ccc(NC(=O)c3sc(-c4ccccn4)nc3C)cc2)c2nncn2n1	MTT		> 50
Oc1c(I)cc(I)c2cccnc12	MTT	48 h	71
COCCCOc1ccnc(COc2ccc(NC(=O)Nc3ccc(Cl)cc3)cc2)c1C	MTT	72 h	> 100
Cc1cc(Oc2ccc(NC(=O)c3sc(-c4ccncc4)nc3C)cc2)n2ncnc2n1	MTT		> 50
Oc1c(Br)cc(Br)c2cccnc12	MTT	48 h	> 100
COc1ccc(NC(=O)Nc2ccc(OCc3nccc(OC)c3OC)cc2)cc1	MTT	72 h	> 100
Cc1cc(Oc2ccc(NC(=O)c3cc(-c4cccs4)no3)cc2F)c2nncn2n1	MTT		> 50
COc1cc(C2Oc3cc([C@H]4Oc5cc(O)cc(O)c5C(=O)[C@@H]4O)ccc3OC2CO)ccc1O (stereo partly shown)	CCK-8	72 h	> 300
